# Key:
# [1] = target: Muscarinic acetylcholine receptor; assay: The compound was tested in vitro for central muscarinic acetylcholine receptor affinity to displace [3H]quinuclidinyl benzilate from rat cerebral cortex; Value ranges from 15000-45000; assay type: tissue-based
# [2] = target: Muscarinic acetylcholine receptor; assay: The compound was tested in vitro for central muscarinic acetylcholine receptor affinity to displace [3H]oxotremorine-M from rat cerebral cortex; Value ranges from 73-120; assay type: tissue-based
# [3] = target: T1, Muscarinic acetylcholine receptor (Rattus norvegicus) (UniProt P08482+P08483+P08485+P08911+P10980); assay: Relative binding of QNB and OXO-M to muscarininc receptors (ratio of IC50); assay type: protein assay
# Method in brief: (§1)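 Ratio of IC50 for [3H]QNB displacement to IC50 for [3H]OXO-M displacement in rat cerebral cortex membranes. [3H]QNB at 0.27 nM; [3H]OXO-M at 2 nM with 2 mM MgCl2. Both incubated at 37 °C for 30 min in 50 mM Tris pH 7.7.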
# [4] = target: Muscarinic acetylcholine receptor; assay: The compound was tested in vitro for central muscarinic acetylcholine receptor affinity to displace [3H]quinuclidinyl benzilate from rat cerebral cortex; Value ranges from 1700-2000; assay type: tissue-based
# [5] = target: Muscarinic acetylcholine receptor; assay: The compound was tested in vitro for central muscarinic acetylcholine receptor affinity to displace [3H]oxotremorine-M from rat cerebral cortex; Value ranges from 6-29; assay type: tissue-based
# [6] = target: Muscarinic acetylcholine receptor; assay: The compound was tested in vitro for central muscarinic acetylcholine receptor affinity to displace [3H]oxotremorine-M from rat cerebral cortex; Value ranges from 93-190; assay type: tissue-based
# [7] = target: Muscarinic acetylcholine receptor; assay: The compound was tested in vitro for central muscarinic acetylcholine receptor affinity to displace [3H]quinuclidinyl benzilate from rat cerebral cortex; Value ranges from 14000-38000; assay type: tissue-based
# [8] = target: Muscarinic acetylcholine receptor; assay: The compound was tested in vitro for central muscarinic acetylcholine receptor affinity to displace [3H]oxotremorine-M from rat cerebral cortex; Value ranges from 650-1900; assay type: tissue-based
# [9] = target: Muscarinic acetylcholine receptor; assay: The compound was tested in vitro for central muscarinic acetylcholine receptor affinity to displace [3H]quinuclidinyl benzilate from rat cerebral cortex; Value ranges from 8000-17000; assay type: tissue-based
# [10] = target: T1, Muscarinic acetylcholine receptor (Rattus norvegicus); assay: It is the ratio of IC50 (QNB) to that of IC50 (OXO-M); assay type: protein assay; method in brief: as §1
# [11] = target: Muscarinic acetylcholine receptor; assay: The compound was tested in vitro for central muscarinic acetylcholine receptor affinity to displace [3H]quinuclidinyl benzilate from rat cerebral cortex; Value ranges from 1800-3000; assay type: tissue-based
# [12] = target: Muscarinic acetylcholine receptor; assay: The compound was tested in vitro for central muscarinic acetylcholine receptor affinity to displace [3H]oxotremorine-M from rat cerebral cortex; Value ranges from 25-31; assay type: tissue-based
# [13] = tested on: Mus musculus; assay: Dose administered perorally which causes a fall of 3 degrees C in mean rectal temperature in group of 5 mice; assay type: functional
# Method in brief: (§2)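 Male CDI mice, 25–32 g, housed singly; rectal temperature read by thermocouple probe at 2.5 cm depth, three baseline readings at 20–30 min intervals, then every 15 min after dosing. ED3 read graphically as the dose giving a 3 °C fall in mean rectal temperature, groups of five; 95% confidence intervals given.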
# [14] = tested on: Mus musculus; assay: Dose administered subcutaneously which causes a fall of 3 degrees C in mean rectal temperature in group of 5 mice.; assay type: functional; method in brief: as §2
# [15] = target: Muscarinic acetylcholine receptor; assay: The compound was tested in vitro for central Muscarinic acetylcholine receptor affinity to displace [3H]quinuclidinyl benzilate from rat cerebral cortex; Value ranges from […]; assay type: tissue-based
# [16] = target: Muscarinic acetylcholine receptor; assay: The compound was tested in vitro for central Muscarinic acetylcholine receptor affinity to displace [3H]oxotremorine-M from rat cerebral cortex; Value ranges from 12-18; assay type: tissue-based
# [17] = It is the ratio of IC50(QNB) to that of IC50(OXO-M); method in brief: as §1
# [18] = target: Muscarinic acetylcholine receptor; assay: The compound was tested in vitro for central muscarinic acetylcholine receptor affinity to displace [3H]oxotremorine-M from rat cerebral cortex; Value ranges from 34-52; assay type: tissue-based
# [19] = target: Muscarinic acetylcholine receptor; assay: The compound was tested in vitro for central muscarinic acetylcholine receptor affinity to displace [3H]quinuclidinyl benzilate from rat cerebral cortex; Value ranges from 8000-11000; assay type: tissue-based
# [20] = target: Muscarinic acetylcholine receptor; assay: The compound was tested in vitro for central muscarinic acetylcholine receptor affinity to displace [3H]oxotremorine-M from rat cerebral cortex; Value ranges from 36-85; assay type: tissue-based
# [21] = target: Muscarinic acetylcholine receptor; assay: The compound was tested in vitro for central muscarinic acetylcholine receptor affinity to displace [3H]quinuclidinyl benzilate from rat cerebral cortex; Value ranges from 29000-33000; assay type: tissue-based
# [22] = target: Muscarinic acetylcholine receptor; assay: The compound was tested in vitro for central muscarinic acetylcholine receptor affinity to displace [3H]quinuclidinyl benzilate from rat cerebral cortex; Value ranges from 16000-36000; assay type: tissue-based
# [23] = target: Muscarinic acetylcholine receptor; assay: The compound was tested in vitro for central muscarinic acetylcholine receptor affinity to displace [3H]oxotremorine-M from rat cerebral cortex; Value ranges from 440-600; assay type: tissue-based
# [24] = target: Muscarinic acetylcholine receptor; assay: The compound was tested in vitro for central muscarinic acetylcholine receptor affinity to displace [3H]oxotremorine-M from rat cerebral cortex; Value ranges from 41-48; assay type: tissue-based
# [25] = target: Muscarinic acetylcholine receptor; assay: The compound was tested in vitro for central muscarinic acetylcholine receptor affinity to displace [3H]quinuclidinyl benzilate from rat cerebral cortex; Value ranges from 2300-2600; assay type: tissue-based
# [26] = target: Muscarinic acetylcholine receptor; assay: The compound was tested in vitro for central muscarinic acetylcholine receptor affinity to displace [3H]oxotremorine-M from rat cerebral cortex; Value ranges from 78-200; assay type: tissue-based
# [27] = target: Muscarinic acetylcholine receptor; assay: The compound was tested in vitro for central muscarinic acetylcholine receptor affinity to displace [3H]quinuclidinyl benzilate from rat cerebral cortex; Value ranges from 23000-38000; assay type: tissue-based
# [28] = target: Muscarinic acetylcholine receptor; assay: The compound was tested in vitro for central muscarinic acetylcholine receptor affinity to displace [3H]oxotremorine-M from rat cerebral cortex; Value ranges from 75-80; assay type: tissue-based
# [29] = target: Muscarinic acetylcholine receptor; assay: The compound was tested in vitro for central muscarinic acetylcholine receptor affinity to displace [3H]quinuclidinyl benzilate from rat cerebral cortex; Value ranges from 11000-14000; assay type: tissue-based
# [30] = target: Muscarinic acetylcholine receptor; assay: The compound was tested in vitro for central muscarinic acetylcholine receptor affinity to displace [3H]oxotremorine-M from rat cerebral cortex; Value ranges from 950-1000; assay type: tissue-based
# [31] = target: Muscarinic acetylcholine receptor; assay: The compound was tested in vitro for central muscarinic acetylcholine receptor affinity to displace [3H]quinuclidinyl benzilate from rat cerebral cortex; Value ranges from 15000-25000; assay type: tissue-based
# [32] = tested on: Mus musculus; assay: Dose administered subcutaneously which causes a fall of 3 degrees C in mean rectal temperature in group of 5 mice; assay type: functional; method in brief: as §2
# [33] = target: Muscarinic acetylcholine receptor; assay: The compound was tested in vitro for central muscarinic acetylcholine receptor affinity to displace [3H]oxotremorine-M from rat cerebral cortex; Value ranges from 190-280; assay type: tissue-based
# [34] = target: Muscarinic acetylcholine receptor; assay: The compound was tested in vitro for central muscarinic acetylcholine receptor affinity to displace [3H]quinuclidinyl benzilate from rat cerebral cortex; Value ranges from 44000-60000; assay type: tissue-based
# [35] = target: Muscarinic acetylcholine receptor; assay: The compound was tested in vitro for central muscarinic acetylcholine receptor affinity to displace [3H]oxotremorine-M from rat cerebral cortex; Value ranges from 14-27; assay type: tissue-based
# [36] = target: Muscarinic acetylcholine receptor; assay: The compound was tested in vitro for central muscarinic acetylcholine receptor affinity to displace [3H]quinuclidinyl benzilate from rat cerebral cortex; Value ranges from 6200-6700; assay type: tissue-based
# [37] = target: Muscarinic acetylcholine receptor; assay: The compound was tested in vitro for central muscarinic acetylcholine receptor affinity to displace [3H]quinuclidinyl benzilate from rat cerebral cortex; Value ranges from 1300-2300; assay type: tissue-based
# [38] = target: Muscarinic acetylcholine receptor; assay: The compound was tested for muscarinic acetylcholine receptor affinity to displace [3H]oxotremorine-M from rat cerebral cortex; Value ranges from 250-280; assay type: tissue-based
# [39] = target: Muscarinic acetylcholine receptor; assay: The compound was tested in vitro for central muscarinic acetylcholine receptor affinity to displace [3H]oxotremorine-M from rat cerebral cortex; Value ranges from 93-280; assay type: tissue-based
# [40] = target: Muscarinic acetylcholine receptor; assay: The compound was tested in vitro for central muscarinic acetylcholine receptor affinity to displace [3H]quinuclidinyl benzilate from rat cerebral cortex; Value ranges from 48000-100000; assay type: tissue-based
# [41] = target: Muscarinic acetylcholine receptor; assay: The compound was tested in vitro for central muscarinic acetylcholine receptor affinity to displace [3H]oxotremorine-M from rat cerebral cortex; Value ranges from 100-150; assay type: tissue-based
# [42] = target: Muscarinic acetylcholine receptor; assay: The compound was tested in vitro for central muscarinic acetylcholine receptor affinity to displace [3H]quinuclidinyl benzilate from rat cerebral cortex; Value ranges from 3900-5800; assay type: tissue-based
# [43] = target: Muscarinic acetylcholine receptor; assay: The compound was tested in vitro for central muscarinic acetylcholine receptor affinity to displace [3H]oxotremorine-M from rat cerebral cortex; Value ranges from 1.6-3.9; assay type: tissue-based
# [44] = target: Muscarinic acetylcholine receptor; assay: The compound was tested in vitro for central muscarinic acetylcholine receptor affinity to displace [3H]quinuclidinyl benzilate from rat cerebral cortex; Value ranges from 930-1100; assay type: tissue-based
# [45] = target: Muscarinic acetylcholine receptor; assay: The compound was tested in vitro for central muscarinic acetylcholine receptor affinity to displace [3H]oxotremorine-M from rat cerebral cortex; Value ranges from 200-340; assay type: tissue-based
# [46] = target: Muscarinic acetylcholine receptor; assay: The compound was tested in vitro for central muscarinic acetylcholine receptor affinity to displace [3H]quinuclidinyl benzilate from rat cerebral cortex; Value ranges from 2800-6300; assay type: tissue-based
# [47] = target: Muscarinic acetylcholine receptor; assay: The compound was tested in vitro for central muscarinic acetylcholine receptor affinity to displace [3H]oxotremorine-M from rat cerebral cortex; Value ranges from 1000-1900; assay type: tissue-based
# [48] = target: Muscarinic acetylcholine receptor; assay: The compound was tested in vitro for central muscarinic acetylcholine receptor affinity to displace [3H]quinuclidinyl benzilate from rat cerebral cortex; Value ranges from 60000-65000; assay type: tissue-based
smiles,measurement,setting,value
Cc1nc([C@@H]2CN3CC[C@@H]2C3)no1,IC50,[1],27000 nM
same,IC50,[2],92 nM
same,Ratio,[3],290
Cc1noc(C2CN3CCC2CC3)n1 (stereo unspecified),IC50,[4],1800 nM
same,IC50,[5],14 nM
same,Ratio,[3],130
Cc1noc(C23CCN(CC2)C3)n1,IC50,[6],130 nM
same,IC50,[7],23000 nM
same,Ratio,[3],170
Cc1nc(C2CN3CCC2CC3)no1 (stereo unspecified),IC50,[8],1100 nM
same,IC50,[9],12000 nM
same,Ratio,[10],10
Cc1noc([C@@H]2C[C@H]3CCN(C3)C2)n1,IC50,[11],2400 nM
same,IC50,[12],28 nM
same,Ratio,[3],84
Cc1noc(C23CCCN(CC2)C3)n1 (stereo unspecified),ED3,[13],0.018 mg/kg
same,ED3,[14],0.0029 mg/kg
same,IC50,[15],3500 nM
same,IC50,[16],15 nM
same,Ratio,[17],230
Cc1nnc(C23CCCN(CC2)C3)o1 (stereo unspecified),IC50,[18],42 nM
same,IC50,[19],9400 nM
same,Ratio,[10],220
COC(=O)C12CCN(CC1)C2,IC50,[20],48 nM
same,Ratio,[10],650
same,IC50,[21],31000 nM
COC(=O)C1CN2CCC1CC2 (stereo unspecified),IC50,[22],25000 nM
same,IC50,[23],520 nM
same,Ratio,[3],49
Cc1noc([C@@H]2CN3CCC[C@@H]2C3)n1,IC50,[24],44 nM
same,Ratio,[3],55
same,IC50,[25],2400 nM
Cc1nnc([C@@H]2CN3CC[C@@H]2C3)o1,IC50,[26],120 nM
same,Ratio,[10],240
same,IC50,[27],29000 nM
COC(=O)[C@@H]1C[C@H]2CCN(C2)C1,IC50,[28],77 nM
same,IC50,[29],12000 nM
same,Ratio,[3],160
Cc1nnc(C2CN3CCC2CC3)o1 (stereo unspecified),IC50,[30],980 nM
same,IC50,[31],19000 nM
same,Ratio,[10],20
COC(=O)[C@@H]1CN2CC[C@@H]1C2,ED3,[13],>10 mg/kg
same,ED3,[32],0.41 mg/kg
same,IC50,[33],230 nM
same,IC50,[34],51000 nM
same,Ratio,[3],220
COC(=O)C12CCCN(CC1)C2 (stereo unspecified),ED3,[13],>0.3 mg/kg
same,ED3,[32],0.078 mg/kg
same,IC50,[35],19 nM
same,IC50,[36],6400 nM
same,Ratio,[3],340
Cc1noc([C@@H]2C[C@H]3CCCN(C3)C2)n1,IC50,[37],1730 nM
same,IC50,[38],260 nM
same,Ratio,[3],7
Cc1nnc(C23CCN(CC2)C3)o1,IC50,[39],180 nM
same,IC50,[40],70000 nM
same,Ratio,[10],380
COC(=O)[C@@H]1C[C@H]2CCCN(C2)C1,IC50,[41],130 nM
same,Ratio,[3],37
same,IC50,[42],4800 nM
Cc1noc([C@@H]2CN3CC[C@@H]2C3)n1,ED3,[13],0.0011 mg/kg
same,ED3,[32],0.0005 mg/kg
same,IC50,[43],2.8 nM
same,IC50,[44],1000 nM
same,Ratio,[3],360
Cc1nc(C23CCCN(CC2)C3)no1 (stereo unspecified),IC50,[45],260 nM
same,IC50,[46],4200 nM
same,Ratio,[10],16
COC(=O)[C@@H]1C[N@@]2CCC[C@@H]1C2,IC50,[47],1400 nM
same,IC50,[48],62000 nM
same,Ratio,[10],46

# Reference: ChEMBL document CHEMBL1125199, “Comparison of azabicyclic esters and oxadiazoles as ligands for the muscarinic receptor” (J Med Chem, 1991)
